Among the data in ChEMBL document CHEMBL1156775 (J Med Chem, 2010) are Ratio Ki and Ki values, retold here.

Test [1] is filed under the species Homo sapiens. Put plainly: Selectivity ratio of Ki for human kappa opioid receptor to Ki for human mu opioid receptor.
The next test has as its target Mu-type opioid receptor (Homo sapiens, UniProt P35372). Kind of test: Displacement of [3H]DAMGO from human mu opioid receptor expressed in CHO cells. It is filed as cell-based. (Loss of bound radioactivity is the signal in a displacement assay; it reports binding, not function.)
Test [2] concerns the target Delta-type opioid receptor (Homo sapiens, UniProt P41143). Put plainly: Displacement of [3H]naltrindole from human delta opioid receptor expressed in CHO cells. It is filed as cell-based. An outline of the steps:
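CHO cells stably expressing a single human opioid receptor were grown in DMEM with 10% FBS and penicillin/streptomycin at 37 °C in 5% CO2. Their membranes were incubated with radioligand and 12 concentrations of test compound at 25 °C in 50 mM Tris-HCl, pH 7.5.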

For test [3], the species on record is Homo sapiens. Kind of test: Selectivity ratio of Ki for human delta opioid receptor to Ki for human mu opioid receptor.
Test [4] addresses Kappa-type opioid receptor (Homo sapiens, UniProt P41145). Put plainly: Displacement of [3H]U69593 from human kappa opioid receptor expressed in CHO cells. It is filed as cell-based.

Sequence of Mu-type opioid receptor (P35372 whole entry): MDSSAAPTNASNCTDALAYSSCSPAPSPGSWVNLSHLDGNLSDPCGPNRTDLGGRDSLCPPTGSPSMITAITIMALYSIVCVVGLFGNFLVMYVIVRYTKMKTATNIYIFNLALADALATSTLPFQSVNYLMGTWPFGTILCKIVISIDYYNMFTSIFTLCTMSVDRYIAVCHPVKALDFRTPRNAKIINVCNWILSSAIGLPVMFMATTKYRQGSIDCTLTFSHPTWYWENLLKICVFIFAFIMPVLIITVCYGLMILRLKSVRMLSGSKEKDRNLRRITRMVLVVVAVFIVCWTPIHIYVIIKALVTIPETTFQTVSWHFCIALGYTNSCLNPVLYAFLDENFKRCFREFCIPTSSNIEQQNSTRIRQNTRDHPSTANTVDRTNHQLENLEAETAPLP
Sequence of Kappa-type opioid receptor (P41145 whole entry): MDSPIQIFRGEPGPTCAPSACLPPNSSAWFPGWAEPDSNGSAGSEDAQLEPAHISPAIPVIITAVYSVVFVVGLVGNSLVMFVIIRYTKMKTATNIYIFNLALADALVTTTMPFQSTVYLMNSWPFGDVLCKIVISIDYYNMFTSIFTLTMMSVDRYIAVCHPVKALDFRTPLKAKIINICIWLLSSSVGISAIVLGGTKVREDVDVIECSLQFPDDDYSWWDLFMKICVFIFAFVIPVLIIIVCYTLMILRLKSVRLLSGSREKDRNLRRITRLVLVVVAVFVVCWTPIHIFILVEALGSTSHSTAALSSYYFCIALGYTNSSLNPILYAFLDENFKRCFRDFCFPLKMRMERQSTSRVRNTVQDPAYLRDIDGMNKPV
Sequence of Delta-type opioid receptor (P41143 whole entry): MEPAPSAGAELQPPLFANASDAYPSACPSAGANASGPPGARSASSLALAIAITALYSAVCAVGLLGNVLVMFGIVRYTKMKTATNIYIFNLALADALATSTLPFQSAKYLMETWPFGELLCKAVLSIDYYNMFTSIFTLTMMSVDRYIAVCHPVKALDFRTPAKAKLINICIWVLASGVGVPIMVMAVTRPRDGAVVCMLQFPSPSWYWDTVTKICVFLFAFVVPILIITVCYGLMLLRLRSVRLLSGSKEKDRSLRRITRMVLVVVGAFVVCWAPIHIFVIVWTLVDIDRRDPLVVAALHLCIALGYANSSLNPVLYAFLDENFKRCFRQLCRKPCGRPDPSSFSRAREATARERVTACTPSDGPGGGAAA

The Ki is a measure of affinity in units of concentration, obtained from inhibition or displacement. A lower Ki goes with a stronger hold on the target. As to `Oc1cc2c(cc1CNCCCCCCNCc1cc3c(cc1O)[C@@]14CCCC[C@H]1[C@@H](C3)N(CC1CCC1)CC4)C[C@@H]1[C@@H]3CCCC[C@]23CCN1CC1CCC1`, the Ratio Ki came to 0.5 in the test filed under Homo sapiens [1] and 12 in the test filed under Homo sapiens [3]. Moreover, the Ki came to 76 nM on Mu-type opioid receptor, 850 nM in test [2] and 37 nM in test [4].
The like results for `O=C(Nc1ccc(I)cc1)Oc1ccc2c(c1)[C@@]13CCCC[C@H]1[C@@H](C2)N(CC1CC1)CC3` were, in that order, 1, 24, 0.58 nM, 14.6 nM and 0.6 nM.
`CCN(CCCCN(CC)Cc1cc2c(cc1O)[C@@]13CCCC[C@H]1[C@@H](C2)N(CC1CCC1)CC3)Cc1cc2c(cc1O)[C@@]13CCCC[C@H]1[C@@H](C2)N(CC1CCC1)CC3`: the Ratio Ki in the test filed under Homo sapiens [1] was determined as 0.3; in the test listed under Homo sapiens [3] it was 7. The Ki at Mu-type opioid receptor amounted to 160 nM; in test [2] it was 1100 nM; in test [4], 44 nM.
